# In article PMC8336483 (Chemical Science, 2021):
# Tested on: MDA-MB-231 cells
# Format: cell-based, human
# Conditions: 1 h incubation
# Procedure, shortened: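 MDA-MB-231 cells incubated 1 h with fluorescent conjugates or linker-functionalised fluorescein, then analysed by fluorescence correlation spectroscopy in the cytoplasm. Probe hydrodynamic radii and cytoplasmic viscosity were first determined by FCS. Cytoplasmic diffusion coefficients came from autocorrelation curves and were compared with values predicted for free diffusion using a cytoplasm viscosity model.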
substance,measurement,value
FAM-PEG,FCS autocorrelation of fluorescence signal in cells,no autocorrelation of fluorescence signal was detected
